From ChEMBL document CHEMBL3272270, “Potential antitumor agents. 23. 4'-(9-Acridinylamino)alkanesulfonanilide congeners bearing hydrophilic functionality” (J Med Chem, 1977) come the findings set out here.

A short description of data set [1]: Half life in mouse L1210 cells allografted C3H/DBA2 F1 hybrid hybrid mouse.
Data set [2] is described as follows: Retardation factor, Rm of the compound by reversed phase partition chromatography. Type of data set: physicochemical.
The subject of data set [3] is L1210. Briefly: Antileukemic activity against ip implanted mouse L1210 cells in C3H/DBA2 F1 hybrid hybrid mouse assessed as increase life span treated ip after 24 hrs after tumor inoculation and continued for 5 days. Type of data set: functional. In a few lines:
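10^5 L1210 cells implanted ip in 18.5-22.5-g C3H/DBA2 F1 hybrid mice. Drug given ip from 24 h after inoculation, continuing for 5 days, each dose in 0.2 mL. Dose levels spaced at 0.18 log intervals, six mice per dose, one control group per six test groups. Read-out is life extension; 50-day survivors counted as cures.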

Another data set has as its system Mus musculus. Nature of the data set: Toxicity in sc implanted mouse L1210 cells allografted C3H/DBA2 F1 hybrid hybrid mouse assessed as optimum dose required to increase life span treated ip after 24 hrs after tumor inoculation and continued for 5 days. Type of data set: organism-based. As to conditions: in vivo. In a few lines:
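10^5 L1210 cells implanted sc above the right axilla in 18.5-22.5-g C3H/DBA2 F1 hybrid mice. Ip dosing (0.2 mL per dose) ran daily for 5 days from 24 h. Dilution series at 0.18 log intervals, with the median dose set at the earlier ip L1210 optimum. Six mice per dose, one control group per six test groups. Tests were repeated until the highest dose was toxic and the lowest clearly suboptimal.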

The test system of data set [4] is L1210. Briefly: Antileukemic activity against sc implanted mouse L1210 cells in C3H/DBA2 F1 hybrid hybrid mouse assessed as increase life span treated ip after 24 hrs after tumor inoculation and continued for 5 days. Type of data set: functional. In short, it runs like this:
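10^5 L1210 cells implanted sc above the right axilla in 18.5-22.5-g C3H/DBA2 F1 hybrid mice. Drug given ip (0.2 mL) from 24 h for 5 days. Dilution series at 0.18 log intervals, centred on the optimum ip L1210 dose. Top dose had to show toxicity and lowest dose had to be suboptimal, otherwise the test was repeated. Read-out is life extension.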

For orientation: half-life means the time needed for the level to fall by half in the phase considered. A lower half-life goes with rapid decline. The ILS is the gain in survival time of treated over control animals, in per cent.

The compound `Nc1ccc(Nc2c3ccccc3nc3ccccc23)cc1` came in with a half-life in data set [1] of 12 min.

Regarding `CCCS(=O)(=O)Nc1ccc(Nc2c3ccccc3nc3c(C(=O)N[C@H]4[C@@H](OC)O[C@H](CO)[C@@H](O)[C@@H]4O)cccc23)c(OC)c1.Cl`, the Rm in data set [2] is reported as -0.1. The ILS came to 180% in the data set with L1210 [3] and 51% with L1210 [4]. The Activity in the data set on Mus musculus was found to be 400 mg/kg.

On to `Br.COc1cc(NS(C)(=O)=O)ccc1Nc1c2ccccc2nc2c(CCC(N)=O)cccc12`, for which the Rm in data set [2] was -0.17. Besides, the ILS with L1210 [3] turned out to be 94%; in the data set with L1210 [4], 30%. For the same compound, the Activity in the data set on Mus musculus amounted to 15 mg/kg.

`COc1cc(NS(C)(=O)=O)ccc1Nc1c2ccccc2nc2c(OCCO)cccc12.Cl`: in data set [2], the Rm is 0.09. Also, the ILS in the data set with L1210 [3] is listed as 112%; in the data set on L1210 [4], 28%. Moreover, in the data set on Mus musculus, the Activity worked out at 5 mg/kg.

`COc1cc(NS(C)(=O)=O)ccc1Nc1c2ccccc2nc2c(OCC(O)CO)cccc12.Cl` (stereo not given): in data set [2], the Rm was -0.09. Besides, the ILS with L1210 [3] stood at 123%; in the data set on L1210 [4], 43%. Also, in the data set on Mus musculus, the Activity was determined as 17 mg/kg.

In turn, `Cc1cc(NS(C)(=O)=O)ccc1Nc1c2ccccc2nc2c(OCC(O)CO)cccc12.Cl` (stereo not given) came in with a Rm in data set [2] of -0.03. Besides, the ILS turned out to be 110% in the data set on L1210 [3] and 41% with L1210 [4]. In the data set with Mus musculus, the Activity was determined as 100 mg/kg.

`COc1cc(NS(C)(=O)=O)ccc1Nc1c2ccccc2nc2ccccc12` [AMSACRINE]: the Rm in data set [2] is 0.18. For the same compound, the ILS is on record as 114% in the data set on L1210 [3] and 27% in the data set on L1210 [4]. The Activity with Mus musculus amounted to 6.7 mg/kg.
